Measured values taken from article PMC6923798 (Bioorganic chemistry, 2018).

How the values were obtained:
[1] = tested on: HL-60(TB); experiment: NCI in vitro five dose anticancer assay; format: cell-based, human
[2] = tested on: SR; experiment: NCI in vitro five dose anticancer assay; format: cell-based, human; settings: 48 h
[3] = tested on: EKVX; experiment: NCI in vitro five dose anticancer assay; format: cell-based, human; settings: 48 h
[4] = tested on: HOP-62; experiment: NCI in vitro five dose anticancer assay; format: cell-based, human
[5] = tested on: HOP-92; experiment: NCI in vitro five dose anticancer assay; format: cell-based, human
[6] = tested on: NCI-H460; experiment: NCI in vitro five dose anticancer assay; format: cell-based, human
[7] = tested on: COLO 205; experiment: NCI in vitro five dose anticancer assay; format: cell-based, human
[8] = tested on: HCC-2998; experiment: NCI in vitro five dose anticancer assay; format: cell-based, human
[9] = tested on: HCT-116; experiment: NCI in vitro five dose anticancer assay; format: cell-based, human
[10] = tested on: HCT-15; experiment: NCI in vitro five dose anticancer assay; format: cell-based, human
[11] = tested on: KM12; experiment: NCI in vitro five dose anticancer assay; format: cell-based, human
[12] = tested on: SF-268; experiment: NCI in vitro five dose anticancer assay; format: cell-based, human
[13] = tested on: SF-295; experiment: NCI in vitro five dose anticancer assay; format: cell-based, human
[14] = tested on: SF-539; experiment: NCI in vitro five dose anticancer assay; format: cell-based, human
[15] = tested on: PC-3; experiment: NCI in vitro five dose anticancer assay; format: cell-based, human
[16] = tested on: LOX IMVI; experiment: NCI in vitro five dose anticancer assay; format: cell-based, human; settings: 48 h
[17] = tested on: SK-MEL-2; experiment: NCI in vitro five dose anticancer assay; format: cell-based, human
[18] = tested on: SK-MEL-5; experiment: NCI in vitro five dose anticancer assay; format: cell-based, human
[19] = tested on: UACC-257; experiment: NCI in vitro five dose anticancer assay; format: cell-based, human
[20] = tested on: UACC-62; experiment: NCI in vitro five dose anticancer assay; format: cell-based, human
[21] = tested on: OVCAR-4; experiment: NCI in vitro five dose anticancer assay; format: cell-based, human
[22] = tested on: ACHN; experiment: NCI in vitro five dose anticancer assay; format: cell-based, human; settings: 48 h
[23] = tested on: RXF 393; experiment: NCI in vitro five dose anticancer assay; format: cell-based, human
[24] = tested on: SN12C; experiment: NCI in vitro five dose anticancer assay; format: cell-based, human; settings: 48 h
[25] = tested on: MDA-MB231/ATCC; experiment: NCI in vitro five dose anticancer assay; format: cell-based, human
[26] = tested on: HS 578T; experiment: NCI in vitro five dose anticancer assay; format: cell-based, human; settings: 48 h
[27] = tested on: BT-549; experiment: NCI in vitro five dose anticancer assay; format: cell-based, human
[28] = tested on: K-562 cell line; experiment: NCI in vitro one dose anticancer assay; format: cell-based; settings: Homo sapiens, K562, 48 h, read-out: % growth inhibition
Procedure, shortened: (§1)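 NCI protocol. Test compound added once at 10−5 M to ~60 human tumour lines from nine subpanels. Incubated 48 h at 37 °C, 5% CO2, 95% air, 100% relative humidity. Endpoint by sulforhodamine B protein staining with spectrophotometric absorbance. Growth of treated cells reported as percent of untreated cells.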

[29] = tested on: SR cell line; experiment: NCI in vitro one dose anticancer assay; format: cell-based; settings: Homo sapiens, 48 h, read-out: % growth inhibition
Procedure, shortened: as §1

[30] = tested on: full panel of 58 human tumor cell lines; experiment: NCI in vitro five dose anticancer assay, whole panel; format: cell-based; settings: read-out: GI50 (range over panel)
[31] = tested on: K-562; experiment: MTT anti-proliferative assay; format: cell-based, human; settings: Homo sapiens, K562, 24 h, read-out: IC50 ± SD, K-562
[32] = tested on: EGFR, p-EGFR, Src and p-Src in K562 cells; experiment: Western blot analysis in K562 cells; format: cell-based, human; settings: K562 cells, 0.2, 0.8, 1.6 μM, 24 h
Procedure, shortened: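 K562 cells incubated 24 h with test compound at 0.2, 0.8 or 1.6 μM, or DMSO. 50 μg protein resolved on 8 or 10% SDS-PAGE and transferred to PVDF. Blocked 1 h in PBS with 3% non-fat milk, 1% BSA, 0.5% Tween-20. Primary antibody overnight, then HRP-IgG 1 h at room temperature. ECL detection on X-ray film.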

`COc1ccc(C=CC(=O)c2ccc(NC(=O)CSc3nnc(-c4cc(OC)c(OC)c(OC)c4)o3)cc2)cc1` [Compound 8v, N-(4-(3-(4-Methoxyphenyl)acryloyl)phenyl)-2-((5-(3,4,5-trimethoxy-phenyl)-1,3,4-oxadiazol-2-yl)thio)acetamide] gave a TGI ([1]; HL-60(TB), Leukemia, five dose, 48 h, SRB) of 4100 nM, a GI50 ([1]; Homo sapiens, HL-60, 48 h) of 2000 nM and a GI50 ([2]; Homo sapiens) of 1860 nM. For the same compound, the TGI ([2]; Leukemia, five dose, SRB) was 4010 nM, the GI50 ([3]; Homo sapiens) was 1790 nM and the TGI ([3]; Non-Small Cell Lung Cancer, five dose, SRB) was 3980 nM. The TGI ([4]; HOP-62, Non-Small Cell Lung Cancer, five dose, 48 h, SRB) was 4530 nM, the GI50 ([4]; Homo sapiens, HOP-62, 48 h) was 2130 nM and the TGI ([5]; HOP-92, Non-Small Cell Lung Cancer, five dose, 48 h, SRB) was 4230 nM. It also gave a GI50 ([5]; Homo sapiens, HOP-92, 48 h) of 1930 nM, a GI50 ([6]; Homo sapiens, NCI-H460, 48 h) of 2000 nM and a TGI ([6]; NCI-H460, Non-Small Cell Lung Cancer, five dose, 48 h, SRB) of 3850 nM. It also gave a TGI ([7]; COLO 205, Colon Cancer, five dose, 48 h, SRB) of 3840 nM, a GI50 ([7]; Homo sapiens, COLO 205, 48 h) of 1940 nM and a TGI ([8]; HCC-2998, Colon Cancer, five dose, 48 h, SRB) of 3650 nM. It also gave a GI50 ([8]; Homo sapiens, HCC 2998, 48 h) of 1880 nM, a TGI ([9]; HCT-116, Colon Cancer, five dose, 48 h, SRB) of 1940 nM and a GI50 ([9]; Homo sapiens, HCT-116, 48 h) of 500 nM. For the same compound, the TGI ([10]; HCT-15, Colon Cancer, five dose, 48 h, SRB) was 3220 nM, the GI50 ([10]; Homo sapiens, HCT-15, 48 h) was 1630 nM and the GI50 ([11]; Homo sapiens, KM12, 48 h) was 1770 nM. For the same compound, the TGI ([11]; KM12, Colon Cancer, five dose, 48 h, SRB) was 3400 nM, the GI50 ([12]; Homo sapiens, SF-268, 48 h) was 1790 nM and the TGI ([12]; SF-268, CNS cancer, five dose, 48 h, SRB) was 3960 nM. The GI50 ([13]; Homo sapiens, SF-295, 48 h) was 1770 nM, the TGI ([13]; SF-295, CNS cancer, five dose, 48 h, SRB) was 3350 nM and the GI50 ([14]; Homo sapiens, SF-539, 48 h) was 1640 nM. The TGI ([14]; SF-539, CNS cancer, five dose, 48 h, SRB) was 3030 nM, the GI50 ([15]; Homo sapiens, PC-3, 48 h) was 1750 nM and the TGI ([15]; PC-3, Prostate Cancer, five dose, 48 h, SRB) was 3300 nM. It also gave a GI50 ([16]; Homo sapiens) of 320 nM, a TGI ([16]; Melanoma, five dose, SRB) of 1280 nM and a GI50 ([17]; Homo sapiens, SK-MEL-2, 48 h) of 1790 nM. It also gave a TGI ([17]; SK-MEL-2, Melanoma, five dose, 48 h, SRB) of 4820 nM, a GI50 ([18]; Homo sapiens, SK-MEL-5, 48 h) of 2140 nM and a TGI ([18]; SK-MEL-5, Melanoma, five dose, 48 h, SRB) of 5240 nM. For the same compound, the GI50 ([19]; Homo sapiens, UACC-257, 48 h) was 2160 nM, the TGI ([19]; UACC-257, Melanoma, five dose, 48 h, SRB) was 4690 nM and the GI50 ([20]; Homo sapiens, UACC-62, 48 h) was 1730 nM. The TGI ([20]; UACC-62, Melanoma, five dose, 48 h, SRB) was 3430 nM, the GI50 ([21]; Homo sapiens, OVCAR-4, 48 h) was 2000 nM and the TGI ([21]; OVCAR-4, Ovarian Cancer, five dose, 48 h, SRB) was 4620 nM. The GI50 ([22]; Homo sapiens) was 1720 nM, the TGI ([22]; Renal Cancer, five dose, SRB) was 3220 nM and the GI50 ([23]; Homo sapiens, RXF 393, 48 h) was 1740 nM. For the same compound, the TGI ([23]; RXF 393, Renal Cancer, five dose, 48 h, SRB) was 3540 nM, the GI50 ([24]; Homo sapiens) was 1830 nM and the TGI ([24]; Renal Cancer, five dose, SRB) was 3570 nM. For the same compound, the GI50 ([25]; Homo sapiens, MDA-MB-231, 48 h) was 1820 nM, the TGI ([25]; MDA-MB231/ATCC, Breast cancer, five dose, 48 h, SRB) was 3500 nM and the TGI ([26]; HS 578T, Breast cancer, five dose, SRB) was 7760 nM. For the same compound, the GI50 ([26]; Homo sapiens, Hs-578T) was 2650 nM, the TGI ([27]; BT-549, Breast cancer, five dose, 48 h, SRB) was 2810 nM and the GI50 ([27]; Homo sapiens, BT-549, 48 h) was 1400 nM. The inhibition at 10 µM [28] was 35.8 to 152%, the inhibition at 10 µM [29] was 32.9 to 160% and the GI50 [30] was 320 to 11000 nM. For the same compound, the IC50 [31] was 1950 ± 180 nM and the “protein expression levels of p-EGFR, EGFR, p-Src and Src” value [32] was “downregulated”.
